This is an account of results in ChEMBL document CHEMBL4706770, “SD-91 as A Potent and Selective STAT3 Degrader Capable of Achieving Complete and Long-Lasting Tumor Regression” (ACS Med Chem Lett, 2021).

Activity calls are given as the source filed them. No cut-off for these calls is given here.

Data set [1] can be described thus: Antitumor activity against human MOLM16 cells xenografted in SCID mouse assessed as tumor growth at 25 mg/kg, iv administered weekly measured after 2 weeks relative to control. Format: functional. The procedure, abridged:
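SCID mice bearing MOLM-16 xenografts given compound iv once weekly at 25 or 50 mg/kg. Tumor volume and body weight measured every 2 days. Growth inhibition expressed against vehicle-treated controls.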
A general note: A xenograft is tissue or cells of one species grown in another, often human tumour cells in immunodeficient mice.

The test system of another data set is Mus musculus. Description: In vivo induction of STAT3 degradation in SCID mouse xenografted with human SU-DHL-1 cells assessed as reduction in phosphorylated STAT3 level in tumor tissue at 50 mg/kg, iv measured after 24 hrs by immunoblotting analysis. The format is functional, organism-based. The procedure, abridged: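 SCID mice bearing MOLM-16 or SU-DHL-1 xenografts given a single iv dose of 50 mg/kg or dosing vehicle. Tumor lysates immunoblotted for p-STAT3 Y705 and total STAT3 at time points up to 48 h (MOLM-16) and 24 h (SU-DHL-1).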

The target in data set [2] is T1, Signal transducer and activator of transcription 5A (Homo sapiens, UniProt P42229).
T1 sequence (P42229 whole entry): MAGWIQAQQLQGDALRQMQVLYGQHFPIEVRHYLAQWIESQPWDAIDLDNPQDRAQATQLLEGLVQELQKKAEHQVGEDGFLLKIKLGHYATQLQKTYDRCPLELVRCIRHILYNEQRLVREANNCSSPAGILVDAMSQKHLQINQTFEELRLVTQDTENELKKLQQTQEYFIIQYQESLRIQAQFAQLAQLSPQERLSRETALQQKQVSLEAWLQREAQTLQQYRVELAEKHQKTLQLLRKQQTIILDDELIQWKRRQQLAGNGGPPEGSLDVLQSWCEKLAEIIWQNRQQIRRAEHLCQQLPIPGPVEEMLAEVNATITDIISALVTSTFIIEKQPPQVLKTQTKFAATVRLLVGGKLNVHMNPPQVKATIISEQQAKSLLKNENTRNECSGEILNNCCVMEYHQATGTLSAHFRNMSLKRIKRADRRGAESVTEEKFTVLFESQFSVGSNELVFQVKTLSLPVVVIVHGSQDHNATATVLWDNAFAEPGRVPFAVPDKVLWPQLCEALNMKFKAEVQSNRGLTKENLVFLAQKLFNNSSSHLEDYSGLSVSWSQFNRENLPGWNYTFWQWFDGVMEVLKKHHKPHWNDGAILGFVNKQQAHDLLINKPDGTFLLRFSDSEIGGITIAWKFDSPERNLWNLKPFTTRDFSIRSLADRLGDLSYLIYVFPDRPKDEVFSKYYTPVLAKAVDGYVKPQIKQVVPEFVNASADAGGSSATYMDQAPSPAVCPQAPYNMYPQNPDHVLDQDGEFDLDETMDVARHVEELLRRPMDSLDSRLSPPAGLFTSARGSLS
Kind of data set: Binding affinity to human recombinant STAT5A assessed as dissociation constant incubated for 15 mins by biolayer interferometry. The procedure, abridged:
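Biolayer interferometry with recombinant human STAT1, STAT2, STAT3, STAT4, STAT5A, STAT5B or STAT6 proteins containing their SH2 domain. Compound run in 2× serial dilutions from 200 nM. Kd taken from steady-state fitting of equilibrium responses against concentration using a 1:1 binding model.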

Data set [3] addresses Protein cereblon/Signal transducer and activator of transcription 2 (Homo sapiens) (UniProt Q96SW2+P52630). Description: Protac activity at CRBN/STAT2 in human MOLM16 cells assessed as STAT2 degradation at 0.25 to 100 uM incubated for 4 hrs by Western blot analysis. The format is cell-based. Conditions: dose 0.25-100 µM. In a few lines: (§1)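 Cells treated 4 h with compounds across 25 nM to 100 μM; STAT proteins detected by Western blot with GAPDH as loading control; STAT3 DC50 estimated by densitometry of STAT3 relative to GAPDH. Applies to MOLM-16 for all STATs, and to SU-DHL-1 and SUP-M2 for STAT3.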
(A western blot detects proteins with antibodies after separation by electrophoresis.)

In data set [4] the target is T2, Protein cereblon/Signal transducer and activator of transcription 3 (Homo sapiens, UniProt P40763+Q96SW2). Description: In vivo protac activity at CRBN/STAT3 degradation in SCID mouse xenografted with human MOLM16 cells assessed as reduction in STAT3 in tumor tissue at 50 mg/kg, iv measured after 24 hrs by immunoblotting analysis. The format is functional, organism-based. The procedure, abridged:
(§2)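 SCID mice bearing MOLM-16 tumors given a single iv dose of 50 mg/kg or dosing vehicle. Tumor lysates immunoblotted for STAT3, STAT1 and STAT6 at time points from 1 h to at least 24 h.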
Target sequence in this assay (P40763 2-770 limits assumed): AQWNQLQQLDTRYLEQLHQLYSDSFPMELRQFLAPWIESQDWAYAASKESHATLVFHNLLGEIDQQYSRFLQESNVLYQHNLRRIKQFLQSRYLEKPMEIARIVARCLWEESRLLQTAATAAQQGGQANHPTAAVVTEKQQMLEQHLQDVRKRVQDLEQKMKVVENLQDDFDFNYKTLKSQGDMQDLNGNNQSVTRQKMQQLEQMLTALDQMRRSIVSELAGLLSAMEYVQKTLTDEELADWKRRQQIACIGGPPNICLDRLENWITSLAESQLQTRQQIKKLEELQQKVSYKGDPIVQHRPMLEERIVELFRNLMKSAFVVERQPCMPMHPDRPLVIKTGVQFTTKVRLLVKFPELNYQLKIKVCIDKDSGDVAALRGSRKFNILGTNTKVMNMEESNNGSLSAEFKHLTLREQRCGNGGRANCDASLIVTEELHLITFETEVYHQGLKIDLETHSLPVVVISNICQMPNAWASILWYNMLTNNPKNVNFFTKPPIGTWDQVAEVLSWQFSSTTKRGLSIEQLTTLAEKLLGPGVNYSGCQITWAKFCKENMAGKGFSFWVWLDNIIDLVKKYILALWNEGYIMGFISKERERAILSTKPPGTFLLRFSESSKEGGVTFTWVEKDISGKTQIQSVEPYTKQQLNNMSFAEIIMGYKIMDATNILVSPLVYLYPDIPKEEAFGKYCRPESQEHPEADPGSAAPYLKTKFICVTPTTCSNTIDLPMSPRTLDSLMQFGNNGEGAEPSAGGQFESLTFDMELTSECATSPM
Target sequence in this assay (Q96SW2 whole entry partner): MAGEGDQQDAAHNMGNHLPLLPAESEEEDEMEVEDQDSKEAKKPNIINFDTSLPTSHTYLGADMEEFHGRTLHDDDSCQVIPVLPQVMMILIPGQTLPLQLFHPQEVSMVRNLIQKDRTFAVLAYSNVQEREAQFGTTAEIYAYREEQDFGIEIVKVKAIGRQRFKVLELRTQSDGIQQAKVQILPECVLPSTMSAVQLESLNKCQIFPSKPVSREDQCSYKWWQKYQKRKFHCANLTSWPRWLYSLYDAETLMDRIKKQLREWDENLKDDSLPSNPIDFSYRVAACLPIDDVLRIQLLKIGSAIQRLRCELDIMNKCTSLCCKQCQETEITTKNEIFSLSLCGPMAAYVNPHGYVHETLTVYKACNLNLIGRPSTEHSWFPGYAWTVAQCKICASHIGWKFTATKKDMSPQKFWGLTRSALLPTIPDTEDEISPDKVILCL

Data set [5] addresses Protein cereblon/Signal transducer and activator of transcription 4 (Homo sapiens) (UniProt Q96SW2+Q14765). Kind of data set: Protac activity at CRBN/STAT4 in human MOLM16 cells assessed as STAT4 degradation at 0.25 to 100 uM incubated for 4 hrs by Western blot analysis. The format is cell-based. Conditions: dose 0.25-100 µM. In a few lines:
as §1

Data set [6] has as its target T3, Protein cereblon/Signal transducer and activator of transcription 1-alpha/beta (Homo sapiens) (UniProt P42224+Q96SW2). Description: In vivo protac activity at CRBN/STAT1 degradation in SCID mouse xenografted with human MOLM16 cells assessed as reduction in STAT1 in tumor tissue at 50 mg/kg, iv measured after 24 hrs by immunoblotting analysis. The format is functional, organism-based. The procedure, abridged: as §2

Data set [7] can be described thus: Drug metabolism buffer pH 4 assessed as conversion to 5-amino-4-(4-(8-((5S,8S,10aR)-8-((S)-5-amino-1-(benzhydrylamino)-1,5-dioxopentan-2-ylcarbamoyl)-6-oxo-5-(5-(phosphonocarbonyl)-1H-indole-2-carboxamido)octahydropyrrolo[1,2-a][1,5]diazocin-3(4H)-yl)-8-oxooct-1-ynyl)-1-oxoisoindolin-2-yl)-5-oxopentanoic acid measured upto 100 hrs by LC/MS/MS analysis. Conditions: time hrs <=100. In a few lines:
(§3)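 Parent compound incubated in buffer at pH 4 or pH 8, at room temperature or 37 °C. Percentages of the parent, the hydrolysis product and the glutarimide ring-opened product followed over time, up to 96 h.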

Data set [8] is described as follows: Stability of compound in buffer pH 8 assessed as conversion to (2-(((5S,8S,10aR)-8-(((S)-5-amino-1-(benzhydrylamino)-1,5-dioxopentan-2-yl)carbamoyl)-3-(8-(2-(2,6-dioxopiperidin-3-yl)-1-oxoisoindolin-4-yl)oct-7-ynoyl)-6-oxodecahydropyrrolo[1,2-a][1,5]diazocin-5-yl)carbamoyl)-1H-indole-5-carbonyl)phosphonic acid by measuring half life by LC/MS/MS analysis. Format: physicochemical. The procedure, abridged: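 SD-36 incubated in pH 8 buffer at room temperature; percentages of parent and hydrolysis products followed over time; half-life of conversion derived from the time course.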

The target of data set [9] is T3, Protein cereblon/Signal transducer and activator of transcription 1-alpha/beta (Homo sapiens). Kind of data set: Protac activity at CRBN/STAT1 in human SUP-M2 cells […] at 0.25 to 100 uM incubated for 4 hrs by Western blot analysis. The format is cell-based. Conditions: SUPM2, dose lower 0.25 µM.
Data set [10] deals with T2, Protein cereblon/Signal transducer and activator of transcription 3. Kind of data set: Protac activity at CRBN/STAT3 in human MOLM-16 cells assessed as degradation of STAT3 incubated for 4 hrs by western blot analysis. Format: cell-based. Conditions: molm16. In a few lines: as §1
Target sequence in this assay (P40763 whole entry): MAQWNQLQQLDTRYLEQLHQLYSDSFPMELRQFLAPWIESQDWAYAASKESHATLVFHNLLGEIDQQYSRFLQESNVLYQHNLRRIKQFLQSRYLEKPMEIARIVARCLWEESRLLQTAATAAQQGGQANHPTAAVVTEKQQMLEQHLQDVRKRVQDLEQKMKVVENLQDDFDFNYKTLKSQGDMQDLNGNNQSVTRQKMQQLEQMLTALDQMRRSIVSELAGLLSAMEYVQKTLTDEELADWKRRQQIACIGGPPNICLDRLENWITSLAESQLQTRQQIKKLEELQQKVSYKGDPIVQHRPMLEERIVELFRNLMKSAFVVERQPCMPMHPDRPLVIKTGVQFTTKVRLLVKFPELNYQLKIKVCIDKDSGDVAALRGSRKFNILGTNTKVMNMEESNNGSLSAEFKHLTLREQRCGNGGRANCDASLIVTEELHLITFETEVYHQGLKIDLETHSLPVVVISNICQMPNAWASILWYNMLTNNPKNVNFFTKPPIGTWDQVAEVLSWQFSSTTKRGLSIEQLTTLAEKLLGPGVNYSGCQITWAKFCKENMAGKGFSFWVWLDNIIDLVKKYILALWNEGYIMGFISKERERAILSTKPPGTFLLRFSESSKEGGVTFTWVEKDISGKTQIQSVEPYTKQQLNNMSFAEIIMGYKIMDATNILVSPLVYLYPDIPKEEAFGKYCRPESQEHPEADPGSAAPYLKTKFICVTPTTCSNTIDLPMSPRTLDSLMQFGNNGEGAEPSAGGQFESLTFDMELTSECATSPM
Target sequence in this assay (Q96SW2 whole entry): as the sequence (Q96SW2 whole entry partner) above
Data set [11] can be described thus: Drug metabolism in buffer pH 4 assessed as conversion to (2-(((5S,8S,10aR)-8-(((S)-5-amino-1-(benzhydrylamino)-1,5-dioxopentan-2-yl)carbamoyl)-3-(8-(2-(2,6-dioxopiperidin-3-yl)-1-oxoisoindolin-4-yl)oct-7-ynoyl)-6-oxodecahydropyrrolo[1,2-a][1,5]diazocin-5-yl)carbamoyl)-1H-indole-5-carbonyl)phosphonic acid by measured after 2 days at 37 degC by LC/MS/MS analysis. The note with it: time 2.0 day. In a few lines: as §3

Sequence of Protein cereblon/Signal transducer and activator of transcription 4 (Homo sapiens) (Q14765 whole entry, looked up): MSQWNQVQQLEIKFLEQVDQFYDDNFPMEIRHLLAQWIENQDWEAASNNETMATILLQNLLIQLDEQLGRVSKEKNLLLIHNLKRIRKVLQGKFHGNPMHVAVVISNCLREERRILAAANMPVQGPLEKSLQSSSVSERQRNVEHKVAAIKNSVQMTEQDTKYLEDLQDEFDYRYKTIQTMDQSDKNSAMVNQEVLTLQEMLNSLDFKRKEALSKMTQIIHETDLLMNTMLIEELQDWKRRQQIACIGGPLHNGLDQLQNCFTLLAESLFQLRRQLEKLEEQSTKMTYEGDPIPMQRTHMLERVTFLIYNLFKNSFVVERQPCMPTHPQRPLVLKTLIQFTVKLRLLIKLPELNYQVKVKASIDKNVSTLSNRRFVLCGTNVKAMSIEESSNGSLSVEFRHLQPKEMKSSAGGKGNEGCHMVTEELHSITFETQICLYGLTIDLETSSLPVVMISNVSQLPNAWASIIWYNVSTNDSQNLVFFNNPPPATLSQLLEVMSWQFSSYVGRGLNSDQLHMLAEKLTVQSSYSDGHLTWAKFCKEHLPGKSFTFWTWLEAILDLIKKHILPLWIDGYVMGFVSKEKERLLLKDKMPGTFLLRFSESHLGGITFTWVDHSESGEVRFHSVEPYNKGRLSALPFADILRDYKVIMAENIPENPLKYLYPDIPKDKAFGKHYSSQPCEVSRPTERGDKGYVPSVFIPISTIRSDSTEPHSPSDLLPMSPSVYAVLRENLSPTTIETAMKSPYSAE
Sequence of Protein cereblon/Signal transducer and activator of transcription 4 (Homo sapiens) (Q96SW2 whole entry, looked up): as the sequence (Q96SW2 whole entry partner) above
Sequence of Protein cereblon/Signal transducer and activator of transcription 2 (Homo sapiens) (P52630 whole entry, looked up): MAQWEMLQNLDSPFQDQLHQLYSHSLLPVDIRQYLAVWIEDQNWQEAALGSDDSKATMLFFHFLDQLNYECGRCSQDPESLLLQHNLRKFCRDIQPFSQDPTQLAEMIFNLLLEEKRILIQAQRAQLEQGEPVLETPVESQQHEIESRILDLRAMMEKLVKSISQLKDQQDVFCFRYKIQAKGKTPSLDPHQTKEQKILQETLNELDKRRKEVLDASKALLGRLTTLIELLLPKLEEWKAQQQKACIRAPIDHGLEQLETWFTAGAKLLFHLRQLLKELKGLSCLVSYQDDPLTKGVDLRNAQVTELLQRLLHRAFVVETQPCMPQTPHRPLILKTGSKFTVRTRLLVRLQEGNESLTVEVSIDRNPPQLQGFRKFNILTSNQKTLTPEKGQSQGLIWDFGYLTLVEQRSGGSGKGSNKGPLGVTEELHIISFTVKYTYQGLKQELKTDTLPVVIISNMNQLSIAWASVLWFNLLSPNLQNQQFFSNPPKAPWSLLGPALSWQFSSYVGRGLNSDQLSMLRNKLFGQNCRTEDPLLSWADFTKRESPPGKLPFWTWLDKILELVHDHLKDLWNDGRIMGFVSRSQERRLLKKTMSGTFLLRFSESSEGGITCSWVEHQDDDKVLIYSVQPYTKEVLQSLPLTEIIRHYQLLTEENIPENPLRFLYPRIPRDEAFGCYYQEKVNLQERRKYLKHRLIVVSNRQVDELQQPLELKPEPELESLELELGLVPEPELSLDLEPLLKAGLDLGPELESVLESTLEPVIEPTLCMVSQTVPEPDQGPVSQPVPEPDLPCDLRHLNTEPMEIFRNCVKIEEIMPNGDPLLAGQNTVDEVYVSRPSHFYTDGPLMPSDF
Sequence of Protein cereblon/Signal transducer and activator of transcription 2 (Homo sapiens) (Q96SW2 whole entry, looked up): as the sequence (Q96SW2 whole entry partner) above

With `NC(=O)CC[C@H](NC(=O)[C@@H]1CC[C@@H]2CCN(C(=O)CCCCCC#Cc3cccc4c3CN(C3CCC(=O)NC3=O)C4=O)C[C@H](NC(=O)c3cc4cc(C(=O)P(=O)(O)O)ccc4[nH]3)C(=O)N21)C(=O)NC(c1ccccc1)c1ccccc1` (some centres not stated), the Activity in data set [1] stood at 87%. In addition, the outcome with Mus musculus was Active. The Kd (in general, the constant that tells how readily two partners part at equilibrium) in data set [2] was over 10 nM.

`NC(=O)CC[C@H](NC(=O)[C@@H]1CC[C@@H]2CCN(C(=O)CCCCCC#Cc3cccc4c3CN(C3CCC(=O)NC3=O)C4=O)C[C@H](NC(=O)c3cc4cc(C(F)(F)P(=O)(O)O)ccc4[nH]3)C(=O)N21)C(=O)NC(c1ccccc1)c1ccccc1` (some centres not stated): the result in data set [3], in data set [5], in data set [6] and in data set [9] was inactive. For the same molecule, in [4], the result was Active. In addition, the Drug metabolism result in [7] is “Metabolite not detected”; in data set [11], 50%. Moreover, the t1/2 in [8] was 22 h. Further, the DC50 (as a rule, the midpoint of the concentration-degradation curve) in data set [10] stood at 380 nM.
